Measurements as given in ChEMBL document CHEMBL2046322, “Discovery of 1,3-Diaminobenzenes as Selective Inhibitors of Platelet Activation at the PAR1 Receptor” (ACS Med Chem Lett, 2012).
In brackets after ≈: the same amount, converted by molar mass. Activity calls are given as the source filed them. The calls are words filed in the database; no cut-off is given here.

Tests used:
[1] = biological target: T1, Proteinase-activated receptor 1 (Homo sapiens, UniProt P25116); assay: Inhibition of SFLLRN-NH2-stimulated PAR1-mediated platelet activation in […] assessed as surface expression of P-selectin after 20 mins by flow cytometry; parameters: species or system Plasma
T1 sequence (P25116 whole entry): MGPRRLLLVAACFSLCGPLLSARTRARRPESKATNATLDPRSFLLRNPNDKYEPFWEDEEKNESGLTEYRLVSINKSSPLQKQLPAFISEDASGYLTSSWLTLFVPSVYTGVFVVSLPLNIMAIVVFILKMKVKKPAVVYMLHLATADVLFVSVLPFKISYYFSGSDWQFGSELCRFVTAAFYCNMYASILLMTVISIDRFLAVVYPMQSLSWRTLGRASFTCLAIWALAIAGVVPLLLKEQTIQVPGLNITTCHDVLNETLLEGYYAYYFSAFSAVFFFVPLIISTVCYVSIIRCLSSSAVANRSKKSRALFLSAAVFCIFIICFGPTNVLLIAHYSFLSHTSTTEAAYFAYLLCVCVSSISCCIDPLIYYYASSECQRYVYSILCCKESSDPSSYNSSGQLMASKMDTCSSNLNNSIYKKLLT

[2] = biological target: T2, Proteinase-activated receptor 1 (Homo sapiens) (UniProt P25116); assay: Inhibition of SFLLRN-NH2-stimulated PAR1-mediated platelet activation in […] assessed as surface expression of P-selectin at 10 uM after 20 mins by flow cytometry; assay type: cell-based
T2 sequence (whole entry): T1 sequence (P25116 whole entry)

[3] = biological target: cGMP-inhibited 3',5'-cyclic phosphodiesterase 3A (Homo sapiens) (UniProt Q14432); assay: Inhibition of PDE3A
[4] = Solubility of the compound in phosphate buffered saline; assay type: physicochemical; conditions: buffer
Plasma [5] = assay: Metabolic stability in human plasma assessed as compound remaining at 5 uM after 5 hrs; assay type: ADME, cell-free
How it was run: (§1)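 Compound incubated in human or mouse plasma; stability reported as percent remaining after 5 h.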

Plasma [6] = assay: Metabolic stability in mouse plasma assessed as compound remaining at 5 uM after 5 hrs; assay type: ADME, cell-free; how it was run: as §1
Plasma [7] = assay: Plasma protein binding in human; assay type: ADME, cell-free
[8] = biological target: T2, Proteinase-activated receptor 1 (Homo sapiens); conditions: Plasma, 3 uM
[9] = biological target: T2, Proteinase-activated receptor 1 (Homo sapiens); conditions: Plasma, 3 uM; remark: listed apart in the source
[10] = biological target: T2, Proteinase-activated receptor 1 (Homo sapiens); conditions: Plasma, 3 uM; remark: listed apart in the source
[11] = biological target: T2, Proteinase-activated receptor 1 (Homo sapiens); conditions: Plasma, 3 uM; remark: listed apart in the source
[12] = biological target: T2, Proteinase-activated receptor 1 (Homo sapiens); conditions: 3 uM
[13] = biological target: T2, Proteinase-activated receptor 1 (Homo sapiens); conditions: 3 uM; remark: listed apart in the source
[14] = biological target: T2, Proteinase-activated receptor 1 (Homo sapiens); conditions: 3 uM; remark: listed apart in the source
[15] = biological target: T2, Proteinase-activated receptor 1 (Homo sapiens); conditions: 3 uM; remark: listed apart in the source
[16] = biological target: T2, Proteinase-activated receptor 1 (Homo sapiens); conditions: 3 uM; remark: listed apart in the source

cGMP-inhibited 3',5'-cyclic phosphodiesterase 3A (Homo sapiens), sequence (Q14432 whole entry): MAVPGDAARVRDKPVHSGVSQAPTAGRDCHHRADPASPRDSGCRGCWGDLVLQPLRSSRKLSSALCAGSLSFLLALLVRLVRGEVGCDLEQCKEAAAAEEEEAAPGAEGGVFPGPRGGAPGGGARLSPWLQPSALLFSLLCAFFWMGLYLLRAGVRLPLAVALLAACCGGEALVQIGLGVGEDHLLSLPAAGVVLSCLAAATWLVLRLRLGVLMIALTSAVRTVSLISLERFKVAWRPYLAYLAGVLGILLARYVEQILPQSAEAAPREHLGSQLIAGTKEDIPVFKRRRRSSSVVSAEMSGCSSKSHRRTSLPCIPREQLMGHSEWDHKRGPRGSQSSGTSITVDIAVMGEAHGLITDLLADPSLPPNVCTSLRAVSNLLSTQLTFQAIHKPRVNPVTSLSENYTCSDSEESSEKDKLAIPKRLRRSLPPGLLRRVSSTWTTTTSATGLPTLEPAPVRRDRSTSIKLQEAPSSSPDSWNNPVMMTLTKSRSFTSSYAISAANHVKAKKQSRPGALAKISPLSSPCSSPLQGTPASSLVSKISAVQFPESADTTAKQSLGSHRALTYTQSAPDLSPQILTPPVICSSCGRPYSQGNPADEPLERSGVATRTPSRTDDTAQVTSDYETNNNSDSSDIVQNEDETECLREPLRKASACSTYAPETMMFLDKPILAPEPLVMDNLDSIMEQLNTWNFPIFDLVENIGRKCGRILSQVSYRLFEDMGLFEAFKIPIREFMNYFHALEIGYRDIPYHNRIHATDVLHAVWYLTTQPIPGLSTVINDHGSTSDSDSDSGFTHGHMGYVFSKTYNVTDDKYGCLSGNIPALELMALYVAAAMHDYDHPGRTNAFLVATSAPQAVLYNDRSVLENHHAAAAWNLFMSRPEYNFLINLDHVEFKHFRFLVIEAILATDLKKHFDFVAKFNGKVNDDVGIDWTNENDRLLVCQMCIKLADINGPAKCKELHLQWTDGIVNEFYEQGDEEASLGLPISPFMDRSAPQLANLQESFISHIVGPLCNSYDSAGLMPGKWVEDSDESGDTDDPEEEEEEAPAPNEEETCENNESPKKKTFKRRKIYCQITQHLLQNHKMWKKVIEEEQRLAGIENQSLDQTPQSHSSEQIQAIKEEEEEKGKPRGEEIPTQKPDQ

IC50 [1]: 260 nM
inhibition [2]: > 99%
inhibition [3]: inactive
solubility [4]: 40 µM (≈ 14.4 µg/mL)
Stability (Plasma [5]): 80%
Stability (Plasma [6]): 2%
PPB (Plasma [7]): 97%
inhibition [8]: inactive
inhibition [9]: inactive
inhibition [10]: inactive
inhibition [11]: inactive
inhibition [12]: Active
inhibition [13]: Active
inhibition [14]: inactive
inhibition [15]: inactive
inhibition [16]: inactive
Structure (SMILES): CCCC(=O)Nc1cccc(NC(=O)c2ccccc2Br)c1
